Experimental data from publication PMC6045486 (ACS Omega, 2018).
pIC50: −log10 of the molar value.

How the values were obtained:
CHO cells [1] = assay: Radiation-induced intracellular ROS level; format: cell-based, Chinese Hamster; conditions: 10 μM for 2 h, 2 Gy, 30 min postirradiation
Summary of the method: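 CHO cells were pretreated with 10 μM test compound for 2 h and then γ-irradiated. At 30 min postirradiation, 1 × 10⁴ cells were loaded with DCFDA (5 μM) for 30 min at 37 °C. DCF fluorescence was read on a plate reader (excitation 488 nm, emission 530 nm).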

Chemical stability [2] = format: physicochemical; conditions: 10 μM, cell culture medium with 10% FBS, 1% DMSO, 37 °C, in 2.5 h
CHO cells [3] = assay: Single-cell alkaline gel electrophoresis; format: cell-based, Chinese Hamster; conditions: 10 μM for 2 h, 4 Gy, 0 to 60 min
Summary of the method: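 CHO cells pretreated with 10 μM test compound for 2 h were washed, then irradiated at 4 Gy (⁶⁰Co, 1 Gy/min) in serum-free medium, with 10% FBS re-added afterwards. At 0, 30 and 60 min, about 15 000 cells in 0.8% low-melting agarose were lysed, electrophoresed under alkaline conditions and stained with SYBR Green II. Tail length and olive tail moment were measured in about 50 cells per slide. Mean ± SEM, n = 3.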

[4] = tested on: glutathione S-transferase (GST); assay: GST activity level in MCF7 cells; format: cell-based, human; conditions: MCF7, 25 μM, 48 h
Summary of the method: (§1)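 MCF7 cells were grown in DMEM with 10% FBS at 37 °C and 5% CO2, then exposed to 25 μM test compound (0.1% DMSO) for 48 h. Lysates were made in CelLytic M with protease inhibitor cocktail. About 100 μg protein was used for GSH, GSSG, GPx, GST and GR determinations, with protein measured by Bradford. Mean ± SEM, n = 3, versus DMSO control.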

MCF7 cells [5] = assay: Intracellular redox state: ratio of GSH and GSSG in MCF7 cells; format: cell-based, human; conditions: MCF7, 25 μM, 48 h
Summary of the method: as §1

Chemical stability [6] = format: physicochemical; conditions: 10 μM, phosphate buffer pH 7.4, 1% DMSO, 37 °C, within 1 h
splenic lymphocytes = assay: MTT cytotoxicity assay, splenic lymphocytes; format: cell-based, BALB/c mice; conditions: read-out: IC50 (half maximal concentration to inhibit proliferation by 50%), 48 h
Summary of the method: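 Splenic lymphocytes freshly isolated from BALB/c mice and kept in RPMI-1640 with FBS and antibiotics at 37 °C in 5% CO2. About 2 × 10^3 cells per well, 12 h, then test compound at 5–100 μM (0.1% DMSO final) for 48 h. MTT absorbance read at 570 nm, with % cytotoxicity relative to the DMSO control. Mean ± SEM, n = 3.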

CHO cells [7] = assay: Radiation-induced micronuclei assay and NDI in CHO cells; format: cell-based, Chinese Hamster; conditions: 4 Gy; for reduction in radiation-induced micronuclei formation: pretreatment 2 h, 18 h postirradiation
Summary of the method: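 CHO cells were pretreated with test compound (2.5–10 μM; 10 μM for NDI) for 2 h, washed with PBS and placed in serum-free medium. They were given 4 Gy ⁶⁰Co γ-rays at 1 Gy/min, then returned to 10% FBS. Cytochalasin B (4 μg/mL) was present for 18 h, and cells were stained with acridine orange. Micronuclei were scored in 500 binucleated cells. NDI was calculated from counts of mono- to tetranucleated cells among ≥500 viable cells.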

[8] = tested on: γ-glutamyl-cysteine ligase (γ-GCL); assay: mRNA expression of γ-GCL by RT-PCR in MCF7 cells; format: cell-based, human; conditions: MCF7, 25 μM, 48 h
Summary of the method: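 MCF7 cells were exposed to 25 μM test compound for 48 h. Total RNA was extracted with TRI reagent, and about 2 μg was reverse-transcribed. SYBR Green real-time PCR used γ-GCL-specific primers. CT values were normalised to β-actin and expression expressed relative to control. Mean ± SEM, n = 3.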

[9] = molecular target: T1, thioredoxin reductase (TrxR) (Homo sapiens, UniProt Q16881); assay: TrxR activity level in MCF7 cells; format: cell-based; conditions: MCF7, 25 μM, 48 h
T1 sequence (Q16881 151-649 limits assumed): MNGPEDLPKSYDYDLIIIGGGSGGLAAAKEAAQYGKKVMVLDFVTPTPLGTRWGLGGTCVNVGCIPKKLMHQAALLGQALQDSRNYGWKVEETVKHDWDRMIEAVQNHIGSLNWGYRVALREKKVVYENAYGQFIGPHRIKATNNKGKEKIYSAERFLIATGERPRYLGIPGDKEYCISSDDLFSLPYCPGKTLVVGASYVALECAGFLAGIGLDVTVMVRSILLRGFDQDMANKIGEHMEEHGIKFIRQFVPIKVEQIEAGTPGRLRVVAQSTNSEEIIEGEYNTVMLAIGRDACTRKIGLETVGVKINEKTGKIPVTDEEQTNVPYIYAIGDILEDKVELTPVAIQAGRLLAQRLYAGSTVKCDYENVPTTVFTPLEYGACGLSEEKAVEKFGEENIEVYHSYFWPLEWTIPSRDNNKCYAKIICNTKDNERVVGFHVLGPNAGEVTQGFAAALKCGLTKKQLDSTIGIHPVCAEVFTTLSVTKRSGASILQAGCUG
Summary of the method: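 MCF7 lysates were prepared in CelLytic M with protease inhibitors after 48 h exposure to 25 μM test compound (0.1% DMSO). Thioredoxin reductase activity in about 100 μg protein was measured with a commercial kit; protein was measured by Bradford. Mean ± SEM, n = 3, versus DMSO control.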

cells = assay: Toxicity in cells; format: cell-based; conditions: up to a concentration of 10 μM
Summary of the method: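 Cells were seeded at about 2 × 10³ per well and allowed to attach for 12 h. Lines were CHO, A549 and MCF7 in DMEM with 10% FBS, or fresh BALB/c mouse splenic lymphocytes in RPMI-1640. Cells were then exposed to test compound (5–100 μM, 0.1% DMSO) for 48 h. MTT was read at 570 nm, with % cytotoxicity taken versus control. Mean ± SEM, n = 3.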

[10] = tested on: glutathione peroxidase (GPx); assay: GPx activity level in MCF7 cells; format: cell-based, human; conditions: MCF7, 25 μM, 48 h
Summary of the method: as §1

CHO cells [11] = assay: MTT cytotoxicity assay, CHO; format: cell-based, Chinese Hamster; conditions: read-out: IC50 (half maximal concentration to inhibit proliferation by 50%), 48 h
Summary of the method: (§2)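 Cells kept in DMEM with 10% FBS and penicillin/streptomycin at 37 °C in 5% CO2. About 2 × 10^3 cells per well, 12 h attachment, then test compound at 5–100 μM (from DMSO stock; 0.1% DMSO final) for 48 h. MTT absorbance read at 570 nm, with % cytotoxicity relative to the 0.1% DMSO control. Mean ± SEM, n = 3.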

MCF7 cells [12] = assay: MTT cytotoxicity assay, MCF7; format: cell-based, human; conditions: read-out: IC50 (half maximal concentration to inhibit proliferation by 50%), 48 h
Summary of the method: as §2

rat liver TrxR = molecular target: T2, rat liver TrxR (Rattus norvegicus, UniProt O89049); assay: TrxR inhibition assay in cell-free system; format: biochemical; conditions: for inhibition of TrxR: cell-free, rat liver TrxR
T2 sequence (O89049 1-499): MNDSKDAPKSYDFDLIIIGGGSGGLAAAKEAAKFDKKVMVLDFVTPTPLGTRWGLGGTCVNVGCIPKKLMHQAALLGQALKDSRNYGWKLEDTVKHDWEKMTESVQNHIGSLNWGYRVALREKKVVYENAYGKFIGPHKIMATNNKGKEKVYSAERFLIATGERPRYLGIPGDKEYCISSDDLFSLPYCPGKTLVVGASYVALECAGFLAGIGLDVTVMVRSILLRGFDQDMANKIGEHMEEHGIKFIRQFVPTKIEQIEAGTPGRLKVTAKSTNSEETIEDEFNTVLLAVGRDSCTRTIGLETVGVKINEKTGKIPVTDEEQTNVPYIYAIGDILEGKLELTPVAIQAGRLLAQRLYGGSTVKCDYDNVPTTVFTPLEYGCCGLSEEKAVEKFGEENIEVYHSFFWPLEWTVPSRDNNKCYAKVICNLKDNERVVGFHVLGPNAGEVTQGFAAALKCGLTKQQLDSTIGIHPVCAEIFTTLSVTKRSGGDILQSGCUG
Summary of the method: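 Rat liver TrxR (50 nM) was preincubated at 37 °C for 30 min with 100 μM NADPH and test compound (5–100 μM) in 50 mM Tris–HCl, 1 mM EDTA, pH 7.4 (4% DMSO final). DTNB was then added and TNB formation followed at A412 for 5 min, against a no-enzyme blank and a compound blank. Activity is given as % of control. For reversibility, NADPH was varied 10–100 μM with compound fixed at 50 μM (Lineweaver–Burk).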

A549 cells = assay: MTT cytotoxicity assay, A549; format: cell-based, human; conditions: read-out: IC50 (half maximal concentration to inhibit proliferation by 50%), 48 h
Summary of the method: as §2

With Hispolon [HS] the “reduction in the ROS level compared to radiation control” value (CHO cells [1]) was 40%, the “degraded in culture medium (10% FBS)” value (Chemical stability [2]) was about 30% and the “DNA damage parameters (TL, OTM) compared to radiation control” value (CHO cells [3]) was “significant decrease”. For the same substance, the “inhibition of GST activity” value [4] was “did not cause any significant change”, the “increase in GSH/GSSG” value (MCF7 cells [5]) was “did not cause any significant change” and the “degraded in phosphate buffer” value (Chemical stability [6]) was 65%. The pIC50 (splenic lymphocytes) was under 4.00, the “Nuclear division index (NDI) compared to radiation control” value (CHO cells [7]; 10 μM for 2 h) was “did not affect this much” and the “reduction in radiation-induced micronuclei formation” value (CHO cells [7]; 7.5 μM) was 20%. The “reduction in radiation-induced micronuclei formation” value (CHO cells [7]; 10 μM) was 22%, the “reduction in radiation-induced micronuclei formation” value (CHO cells [7]; up to 5 μM) was “did not affect” and the “mRNA expression of γ-GCL compared to control cells” value [8] was “marginal increase”. The “percent inhibition in TrxR activity” value [9] was 58%, the toxicity in cells (cells) was under 10% and the “inhibition of GPx activity” value [10] was “did not cause any significant change”. For the same substance, the pIC50 (CHO cells [11]) was under 4.00, the pIC50 (MCF7 cells [12]) was 4.38 and the “nature of TrxR inhibition” value (rat liver TrxR; NADPH competition experiment, Lineweaver–Burk) was “reversible inhibition”. For the same substance, the “inhibition of TrxR” value (rat liver TrxR; 100 μM) was 85–95%, the “inhibition of TrxR” value (rat liver TrxR; up to a concentration of 50 μM) was 15–25% and the Vmax (rat liver TrxR; compound 50 μM, NADPH 10–100 μM, unaffected versus control reaction) was 1 nmol/min. For the same substance, the pIC50 (A549 cells) was 4.17.
